Series [1] can be described thus: Inhibition of PI3K/mTOR in human U2OS cells assessed as inhibition of AKT1 phosphorylation at Ser473 residue by C-ELISA. In kind it is cell-based. Put shortly:
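U2OS osteosarcoma cells grown in 0.1% FBS and serum-stimulated. Endogenous phospho-AKT1 Ser473 quantified by cell-based ELISA with chemiluminescent substrate. Signal plotted against inhibitor concentration and fitted to a sigmoid dose-response curve.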

Series [2] is described as follows: Metabolic stability in mouse liver microsomes assessed as parent compound remaining in presence of NADPH regenerating system at 0.5 uM measured after 15 mins by LC-MS/MS analysis. It is filed as ADME, Microsome. The settings on record: read-out: Stabilty. The method, boiled down: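 Human, mouse or rat liver microsomes at 0.5 mg/ml protein with compound at 0.5 µM and NADPH-regenerating system, 37 °C with shaking. Control wells contain 0.1 M potassium phosphate instead of the regenerating system. Reaction stopped with acetonitrile/0.1% formic acid, centrifuged, supernatant analyzed by LC-MS/MS. Result is percent parent compound remaining.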

A further series deals with Cytochrome P450 3A4 (Homo sapiens, UniProt P08684). The experiment in a line: Inhibition of CYP3A4 (unknown origin) using Luciferin-PPXE as substrate at 10 uM preincubated with enzyme and substrate for 5 mins followed by addition of NADPH regeneration system and measured after 60 mins by luminescence method. It is filed as ADME. The method, boiled down: (§1)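 P450-Glo luminescence assays with these substrates: Luciferin-ME (CYP1A2), Luciferin-PPXE (CYP3A4), Luciferin-H (CYP2C9), LuciferinH-EG (CYP2C19), Luciferin-ME-EG (CYP2D6). Compounds run in 1/3 serial dilutions from 10 µM in 0.5% DMSO with enzyme and substrate. After 5 min preincubation, NADPH regeneration reagent added; 60 min at 37 °C, then detection reagent for 30 min. Background subtracted.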
Chain of Cytochrome P450 3A4 (P08684 whole entry): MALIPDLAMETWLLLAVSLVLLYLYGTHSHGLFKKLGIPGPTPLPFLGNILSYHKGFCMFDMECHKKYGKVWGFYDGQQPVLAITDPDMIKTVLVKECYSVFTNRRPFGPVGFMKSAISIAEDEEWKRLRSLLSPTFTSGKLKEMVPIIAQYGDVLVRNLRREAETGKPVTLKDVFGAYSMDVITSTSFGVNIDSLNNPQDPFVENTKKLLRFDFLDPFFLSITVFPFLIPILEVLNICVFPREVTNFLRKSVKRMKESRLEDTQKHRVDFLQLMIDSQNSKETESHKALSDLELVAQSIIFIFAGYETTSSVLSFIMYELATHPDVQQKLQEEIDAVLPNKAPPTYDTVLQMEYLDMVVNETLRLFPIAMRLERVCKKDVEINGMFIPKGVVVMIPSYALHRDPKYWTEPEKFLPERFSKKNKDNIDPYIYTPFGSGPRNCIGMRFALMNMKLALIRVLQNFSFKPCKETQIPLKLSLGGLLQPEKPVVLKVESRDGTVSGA

For a further series, the target named is Cytochrome P450 2D6 (Homo sapiens, UniProt P10635). The experiment in a line: Inhibition of CYP2D6 (unknown origin) using Luciferin-ME-EG as substrate at 10 uM preincubated with enzyme and substrate for 5 mins followed by addition of NADPH regeneration system and measured after 60 mins by luminescence method. It is filed as ADME. Put shortly:
as §1

Series [3] is described as follows: Cmax in BALB/c mouse at 10 mg/kg, po measured for 8 hrs. Further details: route oral, dose 10 mg/kg, time 8 hrs. It is filed as ADME, organism-based. The conditions noted are these: in vivo. The method, boiled down: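 BALB/c mice dosed I.V. or P.O. at the stated dose; plasma levels followed for 8 h. Parameters from noncompartmental analysis: AUC (h.ng/ml), T1/2 (h), Cl (L/h/Kg), Vd (L/Kg), Cmax (ng/ml), Tmax (h).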

A short description of series [4]: Tmax in BALB/c mouse at 10 mg/kg, po measured for 8 hrs. It is filed as ADME, organism-based. The conditions noted are these: in vivo. The method, boiled down:
(§2)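 Dosing in BALB-C mice intravenously or orally, with plasma sampled over 8 h. Parameters (AUC, T1/2, Cl, Vd, Cmax, Tmax) come from a noncompartmental model. Units: AUC h.ng/ml, Vd L/Kg, Cmax ng/ml, Tmax h.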

The nature of series [5]: Plasma concentration in BALB/c mouse at 10 mg/kg, po measured for 8 hrs. It is filed as ADME, organism-based. Put shortly:
as §2

The target in series [6] is PI3-kinase p110-alpha/p85-alpha (Homo sapiens, UniProt P42336). The series is described as follows: Inhibition of human p110alpha/p85alpha using PIP2 as substrate in presence of ATP measured by HTRF assay. It is filed as protein-complex assay.
Chain of PI3-kinase p110-alpha/p85-alpha (Homo sapiens, UniProt P42336) (P27986 whole entry): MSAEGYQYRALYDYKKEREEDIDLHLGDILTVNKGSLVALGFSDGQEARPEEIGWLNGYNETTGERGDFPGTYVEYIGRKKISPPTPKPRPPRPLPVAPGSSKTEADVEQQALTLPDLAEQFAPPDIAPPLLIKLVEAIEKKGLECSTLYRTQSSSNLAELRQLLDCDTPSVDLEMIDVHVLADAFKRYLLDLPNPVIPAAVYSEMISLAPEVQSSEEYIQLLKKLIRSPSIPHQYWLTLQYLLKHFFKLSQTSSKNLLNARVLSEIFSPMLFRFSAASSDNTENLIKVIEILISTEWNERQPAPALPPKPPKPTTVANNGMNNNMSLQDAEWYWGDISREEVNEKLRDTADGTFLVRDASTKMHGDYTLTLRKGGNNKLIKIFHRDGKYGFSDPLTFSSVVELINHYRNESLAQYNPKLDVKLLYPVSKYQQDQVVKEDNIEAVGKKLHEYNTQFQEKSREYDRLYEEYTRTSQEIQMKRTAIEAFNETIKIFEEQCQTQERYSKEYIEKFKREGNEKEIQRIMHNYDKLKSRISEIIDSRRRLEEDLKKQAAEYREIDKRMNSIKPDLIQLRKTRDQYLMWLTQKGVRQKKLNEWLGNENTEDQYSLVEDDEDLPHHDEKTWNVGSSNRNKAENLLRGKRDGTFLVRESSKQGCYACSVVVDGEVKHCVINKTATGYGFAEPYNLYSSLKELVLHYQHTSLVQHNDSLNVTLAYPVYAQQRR
Chain of PI3-kinase p110-alpha/p85-alpha (Homo sapiens, UniProt P42336) (P42336 whole entry): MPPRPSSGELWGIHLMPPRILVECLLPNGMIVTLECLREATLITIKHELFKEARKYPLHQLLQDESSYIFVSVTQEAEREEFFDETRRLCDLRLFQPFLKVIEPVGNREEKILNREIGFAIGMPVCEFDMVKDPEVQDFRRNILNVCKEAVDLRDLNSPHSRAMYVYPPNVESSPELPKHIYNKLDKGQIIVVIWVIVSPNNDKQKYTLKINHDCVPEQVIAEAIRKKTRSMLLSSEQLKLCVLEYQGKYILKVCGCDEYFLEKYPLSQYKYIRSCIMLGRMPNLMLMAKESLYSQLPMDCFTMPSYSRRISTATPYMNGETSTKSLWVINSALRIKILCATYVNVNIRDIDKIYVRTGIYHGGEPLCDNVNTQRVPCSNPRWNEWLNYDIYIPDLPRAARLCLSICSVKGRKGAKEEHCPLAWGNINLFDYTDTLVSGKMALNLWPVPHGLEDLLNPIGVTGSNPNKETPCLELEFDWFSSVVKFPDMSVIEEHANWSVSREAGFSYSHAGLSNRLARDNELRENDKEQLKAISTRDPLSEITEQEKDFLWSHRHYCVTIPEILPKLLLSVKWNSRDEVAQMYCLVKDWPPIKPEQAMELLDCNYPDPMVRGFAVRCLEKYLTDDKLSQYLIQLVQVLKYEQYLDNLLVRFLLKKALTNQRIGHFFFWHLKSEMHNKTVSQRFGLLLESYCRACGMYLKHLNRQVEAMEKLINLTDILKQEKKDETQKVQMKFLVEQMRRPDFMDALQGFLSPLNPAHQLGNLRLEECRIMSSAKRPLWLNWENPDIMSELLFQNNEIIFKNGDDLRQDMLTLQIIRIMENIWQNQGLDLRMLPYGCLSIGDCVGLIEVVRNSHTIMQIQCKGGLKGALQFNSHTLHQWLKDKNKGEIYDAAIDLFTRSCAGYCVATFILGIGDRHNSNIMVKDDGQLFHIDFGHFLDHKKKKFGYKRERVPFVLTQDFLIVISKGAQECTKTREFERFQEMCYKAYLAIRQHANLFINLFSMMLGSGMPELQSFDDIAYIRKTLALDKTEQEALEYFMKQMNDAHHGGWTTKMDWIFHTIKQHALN
In a further series the target is PI3K p110 beta/p85 alpha (Homo sapiens, UniProt P42338). The series is described as follows: Inhibition of human p110beta/p85alpha using PIP2 as substrate in presence of ATP measured by HTRF assay. It is filed as protein-complex assay.
Chain of PI3K p110 beta/p85 alpha (P27986 whole entry): as the sequence (P27986 whole entry) above
Chain of PI3K p110 beta/p85 alpha (P42338 whole entry): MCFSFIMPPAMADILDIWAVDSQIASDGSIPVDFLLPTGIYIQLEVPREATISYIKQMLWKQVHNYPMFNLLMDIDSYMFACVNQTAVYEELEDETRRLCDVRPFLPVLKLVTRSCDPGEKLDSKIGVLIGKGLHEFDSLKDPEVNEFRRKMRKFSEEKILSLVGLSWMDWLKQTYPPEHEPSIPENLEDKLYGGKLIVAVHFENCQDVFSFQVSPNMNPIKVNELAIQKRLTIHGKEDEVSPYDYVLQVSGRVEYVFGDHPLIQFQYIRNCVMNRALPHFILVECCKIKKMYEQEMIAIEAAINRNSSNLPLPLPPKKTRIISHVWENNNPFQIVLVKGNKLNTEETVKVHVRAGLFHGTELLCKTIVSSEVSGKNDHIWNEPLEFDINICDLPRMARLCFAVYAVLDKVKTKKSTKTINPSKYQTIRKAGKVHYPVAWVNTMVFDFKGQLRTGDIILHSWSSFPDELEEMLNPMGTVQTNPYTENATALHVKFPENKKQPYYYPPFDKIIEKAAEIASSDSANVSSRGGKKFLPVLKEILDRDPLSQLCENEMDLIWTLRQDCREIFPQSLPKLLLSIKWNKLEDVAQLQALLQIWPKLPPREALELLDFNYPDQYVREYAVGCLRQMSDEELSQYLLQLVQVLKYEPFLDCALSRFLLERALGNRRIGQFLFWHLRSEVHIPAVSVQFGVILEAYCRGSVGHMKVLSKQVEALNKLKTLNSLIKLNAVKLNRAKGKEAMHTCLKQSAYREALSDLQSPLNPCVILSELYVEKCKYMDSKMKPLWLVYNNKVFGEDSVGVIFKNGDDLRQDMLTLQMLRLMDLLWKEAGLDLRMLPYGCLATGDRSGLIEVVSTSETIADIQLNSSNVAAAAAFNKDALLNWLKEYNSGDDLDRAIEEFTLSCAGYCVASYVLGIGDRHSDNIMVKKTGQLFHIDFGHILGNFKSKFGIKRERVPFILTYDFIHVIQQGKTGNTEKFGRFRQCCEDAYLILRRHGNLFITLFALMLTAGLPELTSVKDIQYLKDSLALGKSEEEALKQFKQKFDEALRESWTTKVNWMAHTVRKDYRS
The target of series [7] is PI3-kinase p110-delta/p85-alpha (Homo sapiens, UniProt O00329). The experiment in a line: Inhibition of human p110delta/p85alpha using PIP2 as substrate in presence of ATP measured by HTRF assay. In kind it is protein-complex assay.
Chain of PI3-kinase p110-delta/p85-alpha (P27986 whole entry, canonical isoform): as the sequence (P27986 whole entry) above
Chain of PI3-kinase p110-delta/p85-alpha (O00329 whole entry, canonical isoform): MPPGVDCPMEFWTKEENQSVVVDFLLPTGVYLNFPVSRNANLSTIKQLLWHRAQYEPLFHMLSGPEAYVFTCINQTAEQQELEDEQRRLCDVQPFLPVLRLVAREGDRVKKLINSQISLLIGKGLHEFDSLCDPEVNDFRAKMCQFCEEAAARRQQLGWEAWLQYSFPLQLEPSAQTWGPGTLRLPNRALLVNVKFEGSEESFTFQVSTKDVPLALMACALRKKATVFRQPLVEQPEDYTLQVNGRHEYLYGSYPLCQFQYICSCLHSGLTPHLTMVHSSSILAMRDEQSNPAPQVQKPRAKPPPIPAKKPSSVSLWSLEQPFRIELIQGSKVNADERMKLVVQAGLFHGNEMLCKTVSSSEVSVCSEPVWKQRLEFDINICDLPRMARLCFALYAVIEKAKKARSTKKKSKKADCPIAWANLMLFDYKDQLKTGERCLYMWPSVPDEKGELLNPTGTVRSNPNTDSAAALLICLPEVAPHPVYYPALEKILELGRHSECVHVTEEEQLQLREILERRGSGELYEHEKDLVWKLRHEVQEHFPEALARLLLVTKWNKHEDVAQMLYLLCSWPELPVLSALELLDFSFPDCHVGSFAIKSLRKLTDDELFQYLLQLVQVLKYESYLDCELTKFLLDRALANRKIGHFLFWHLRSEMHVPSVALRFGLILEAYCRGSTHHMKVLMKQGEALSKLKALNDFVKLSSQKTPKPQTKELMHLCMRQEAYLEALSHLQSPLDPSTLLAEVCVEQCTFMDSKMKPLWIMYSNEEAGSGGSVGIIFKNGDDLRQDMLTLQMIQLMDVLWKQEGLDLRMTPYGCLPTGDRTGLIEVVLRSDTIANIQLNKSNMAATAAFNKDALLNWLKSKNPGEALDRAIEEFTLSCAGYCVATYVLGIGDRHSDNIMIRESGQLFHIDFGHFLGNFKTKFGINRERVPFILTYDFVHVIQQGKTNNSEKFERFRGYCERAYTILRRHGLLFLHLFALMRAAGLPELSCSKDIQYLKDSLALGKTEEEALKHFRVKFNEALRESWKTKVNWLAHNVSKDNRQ
Series [8] deals with Phosphatidylinositol 4,5-bisphosphate 3-kinase catalytic subunit gamma isoform (Homo sapiens, UniProt P48736). The series is described as follows: Inhibition of human p110gamma using PIP2 as substrate in presence of ATP measured by HTRF assay. The method, boiled down:
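HTRF PI3-kinase assay with PIP2 at 10 µM. Enzyme and ATP levels (ATP at 50× KM): p110α/p85α 100 pM with 200 µM ATP; p110δ/p85α 100 pM with 200 µM ATP; p110β/p85α 500 pM with 250 µM ATP; p110γ 4 nM with 100 µM ATP. Activity normalized to no-compound control, variable-slope sigmoidal fit. Two independent experiments in duplicate.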

The species entered for series [9] is Homo sapiens. The experiment in a line: Selectivity ratio of Ki for human p110gamma to Ki for human p110alpha/p85alpha using PIP2 as substrate in presence of ATP. Put shortly:
(§3)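 Ki from a PI3-kinase HTRF assay run per manufacturer. Enzyme levels: p110α/p85α and p110δ/p85α 100 pM, p110β/p85α 500 pM, p110γ 4 nM. ATP at 50× KM: 200 μM (α, δ), 250 μM (β), 100 μM (γ). PIP2 10 μM. Activity normalized to no-compound control. Ratio is the isoform Ki over the α Ki.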

For series [10], the species on record is Homo sapiens. The experiment in a line: Selectivity ratio of Ki for human p110beta/p85alpha to Ki for human p110alpha/p85alpha using PIP2 as substrate in presence of ATP. Put shortly:
as §3

A short description of series [11]: Inhibition of p110alpha E545K mutant/p85alpha (unknown origin) using PIP2:3PS lipid kinase as substrate in presence of ATP measured by ADP-Glo lipid kinase assay. Further details: species or system Homo sapiens. The method, boiled down: (§4)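 Lipid kinase assay with PIP2:3PS substrate held at 3.25 µM. Activity normalized to no-compound control for each enzyme and fitted to a variable-slope sigmoidal dose-response curve.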

The target of series [12] is PI3-kinase p110-alpha/p85-alpha (Homo sapiens, UniProt P42336, E542K). The series is described as follows: Inhibition of p110alpha E542K mutant/p85alpha (unknown origin) using PIP2:3PS lipid kinase as substrate in presence of ATP measured by ADP-Glo lipid kinase assay. In kind it is protein-complex assay. Put shortly: as §4
Chain of PI3-kinase p110-alpha/p85-alpha (Homo sapiens, UniProt P42336, E542K) (P42336 whole entry E542K, looked up): as the sequence (P42336 whole entry) above, with E542K counted along it
A short description of series [13]: Inhibition of PI3K/mTOR in human MCF7 cells assessed as reduction of AKT phosphorylation at Thr308 residue measured after 3 hrs by western blot assay. It is filed as cell-based. The settings on record: MCF7, 3 h. Put shortly:
(§5)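 MCF7 cells treated for 3 h across a dose range, washed and lysed with phosphatase and protease inhibitors. Lysates run on 10% SDS-PAGE and blotted, antibodies incubated overnight at 4 °C.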

The nature of series [14]: Inhibition of PI3K/mTOR in human MCF7 cells assessed as reduction of P70S6K phosphorylation at Thr389 residue measured after 3 hrs by western blot assay. It is filed as cell-based. The conditions noted are these: MCF7, 3 h. Put shortly:
as §5

Series [15] in a line: Inhibition of PI3K/mTOR in human MCF7 cells assessed as reduction of S6 phosphorylation at Ser235/236 residue measured after 3 hrs by western blot assay. The settings on record: MCF7, 3 h. In kind it is cell-based. Put shortly: as §5
A further series deals with HT-29. The series is described as follows: Growth inhibition of human HT-29 cells harboring mutated p110alpha measured after 72 hrs by Cell titre Glo-luminiscence cell viability assay. In kind it is functional. The method, boiled down: (§6)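 Cells harvested just before confluency and seeded at 4,000 cells/well, then left 24 h before dosing. Serial dilutions from 10 mM DMSO stocks, final DMSO ≤0.5%, each concentration in duplicate.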

The subject of another series is SK-OV-3. The experiment in a line: Growth inhibition of human SK-OV-3 cells harboring mutated p110alpha measured after 72 hrs by Cell titre Glo-luminiscence cell viability assay. In kind it is functional. The method, boiled down: as §6

Where only a bound is given, the exact number is not on record here.

Chain of Cytochrome P450 2D6 (P10635 whole entry): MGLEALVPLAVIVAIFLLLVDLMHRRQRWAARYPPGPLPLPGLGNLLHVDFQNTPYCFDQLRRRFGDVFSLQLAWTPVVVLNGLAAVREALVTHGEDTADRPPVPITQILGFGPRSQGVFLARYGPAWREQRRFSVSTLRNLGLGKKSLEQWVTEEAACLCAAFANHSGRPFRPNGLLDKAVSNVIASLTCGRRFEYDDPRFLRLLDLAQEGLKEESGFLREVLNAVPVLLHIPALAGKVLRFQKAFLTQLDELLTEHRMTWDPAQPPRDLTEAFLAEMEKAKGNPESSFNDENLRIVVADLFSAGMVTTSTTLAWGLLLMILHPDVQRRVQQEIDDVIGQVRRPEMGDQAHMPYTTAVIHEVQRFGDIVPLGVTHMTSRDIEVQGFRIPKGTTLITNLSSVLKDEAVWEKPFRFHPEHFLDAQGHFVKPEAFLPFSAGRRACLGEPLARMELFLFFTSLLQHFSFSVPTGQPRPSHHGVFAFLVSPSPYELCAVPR

`COc1ncc2cc1NS(=O)(=O)c1cccc(c1)C(=O)NCc1cncc(c1)-c1cnc3ccc-2cn13`: the EC50 in [1] was 0.17 nM; in series [13], 0.14 nM; in series [14], 0.92 nM; in series [15], 0.84 nM. Besides, the remaining at 0.25 h, 0.5 µM in series [2] was 97%. Besides, the IC50 against Cytochrome P450 3A4 and against Cytochrome P450 2D6 was above 30000 nM in each case. Besides, in series [3], the concentration peaked (Cmax) at 1570 ng/mL. For the same compound, in series [4], the Tmax was 30 min. The same compound showed a concentration at 8 h in series [5] of 202 ng/mL. The Ki was found to be 0.16 nM in [6]; 0.94 nM at PI3K p110 beta/p85 alpha; 0.06 nM in [7]; 0.98 nM in series [8]; 0.14 nM in [11]; 0.27 nM in [12]. In addition, the Selectivity ratio in the series filed under Homo sapiens [9] amounted to 6.3; in the series filed under Homo sapiens [10] it was 6. Besides, the GI50 in the series on HT-29 turned out to be 8.2 nM; in the series on SK-OV-3, 18.9 nM.

The record behind these values is ChEMBL document CHEMBL4819017 (Eur J Med Chem, 2021).
